Experimental data: ChEMBL document CHEMBL1133611, “Molecular design, synthesis, and hypoglycemic activity of a series of thiazolidine-2,4-diones” (J Med Chem, 2000)

Tests used:
[1] = The hypoglycemic activity in diabetic KK mice, activity expressed as % decrease in blood glucose (21h); assay type: functional, Mus musculus
Outline: (§1)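 Nonfasting diabetic KK mice, n = 3, received 1 mg/kg immediately after the first blood sampling and again 18 h later. Tail-vein plasma was taken 18 and 21 h after the first dose, and glucose was measured. Activity (%) = (control PG − treated PG)/control PG × 100; mean ± SEM.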

3T3-L1 = test: Stimulation of adipogenesis in 3T3-L1 cells is expressed as concentration equivalent to the [ 1-14C] uptake counts after treatment with 0.2 ug/mL troglitazone; assay type: functional, Mus musculus
Outline: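 Mouse 3T3-L1 preadipocytes were grown to confluence on collagen-coated wells, then given differentiation medium (5% FBS, 100 ng/mL insulin, 0.1 mM IBMX, dexamethasone) plus compound (DMSO 0.1% v/v final) for 4 days. This was followed by maintenance medium (5% FBS, insulin) for 2 days. Cells were then pulsed 1 h with 7.4 kBq/mL [1-14C]acetic acid, washed, and counted by scintillation.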

[2] = The hypoglycemic activity in diabetic KK mice, activity expressed as % decrease in blood glucose (18 h); assay type: functional, Mus musculus; outline: as §1
[3] = Area under the curve for fumarate salt was evaluated in F344 Rats.; assay type: ADME, organism-based; settings: F344, rat, in vivo
Outline: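 Single oral dose of 25 mg/kg to F344 rats; AUC (µg·h/mL) reported as mean ± SEM, n = 3.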

Rattus norvegicus [4] = test: Relative wt in two week oral toxicity test in male F344/DuCrj rats after 50 mg/kg dose; assay type: functional
Outline: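 Seven-week-old male F344/DuCrj rats, n = 5/group; compound suspended in 0.5% carboxymethylcellulose sodium in water, given by gavage at 50 mg/kg for 2 weeks; controls got vehicle alone. At termination, ether anaesthesia and exsanguination via abdominal aorta; heart and major organs excised and weighed. Relative weight = organ weight/100 g final body weight; mean ± SE, Student's t-test vs control.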

Rattus norvegicus [5] = test: Heart wt absolute in two week oral toxicity test in male F344/DuCrj rats after 50 mg/kg dose; assay type: functional
Outline: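 Seven-week-old male rats, n = 5/group, dosed by gavage at 50 mg/kg for 2 weeks as a suspension in 0.5% carboxymethylcellulose sodium in water; controls received vehicle alone. At termination rats were ether-anaesthetized and exsanguinated via the abdominal aorta, and the heart was excised and weighed. Relative weight = absolute weight/100 g final body weight. Mean ± SE; Student's t-test against control.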

Row | AUC [3] | SMILES | Decrease [1] | EC (3T3-L1) | Decrease [2] | Control (Rattus norvegicus [4]) | Relative (Rattus norvegicus [4]) | Absolute heart weight, % of control (Rattus norvegicus [5]) | Heart weight absolute (Rattus norvegicus [5])
1 | – | O=C1NC(=O)C(Cc2ccc(OCc3nc4cccnc4n3Cc3ccc(Cl)cc3)cc2)S1 (centres undefined) | -8.5% | 0.71 µM | – | – | – | – | –
2 | – | Cn1c(Oc2ccc(CC3SC(=O)NC3=O)cc2)nc2cccnc21 (centres undefined) | 3.6% | 1.35 µM | -7% | – | – | – | –
3 | 11900 ng·h/mL | COc1ccc2nc(COc3ccc(CC4SC(=O)NC4=O)cc3)n(C)c2n1 (centres undefined) | 2.9% | 0.08 µM | 3.6% | – | – | – | –
4 | – | O=C1NC(=O)C(Cc2ccc(OCc3cn4ccccc4n3)cc2)S1 (centres undefined) | 12.7% | 5.09 µM | 5.9% | – | – | – | –
5 | – | CC(C)Oc1ccc2nc(COc3ccc(CC4SC(=O)NC4=O)cc3)n(C)c2n1 (centres undefined) | -0.2% | 0.075 µM | 14.6% | – | – | – | –
6 | – | Cc1ccnc2c1nc(COc1ccc(CC3SC(=O)NC3=O)cc1)n2C (centres undefined) | -6.9% | 0.37 µM | -18.2% | – | – | – | –
7 | – | CCOc1ccc2nc(COc3ccc(CC4SC(=O)NC4=O)cc3)n(C)c2n1 (centres undefined) | 23.6% | 0.078 µM | 29.7% | – | – | – | –
8 | – | O=C1NC(=O)C(Cc2ccc(OCc3nc4cccnc4n3Cc3ccc(-c4ccccc4)cc3)cc2)S1 (centres undefined) | 11.4% | 0.92 µM | 3.8% | – | – | – | –
9 | – | Cn1c(COc2ccc(CC3SC(=O)NC3=O)cc2)nc2ccc(Cl)nc21 (centres undefined) | 47.6% | 0.0009 µM | – | 116% | 0.37 g % | 123% | 0.74 g
10 | – | Cn1c(CCOc2ccc(CC3SC(=O)NC3=O)cc2)nc2cccnc21 (centres undefined) | 13% | 0.65 µM | -5.6% | – | – | – | –
11 | – | Cn1c(COc2ccc(CC3SC(=O)NC3=O)cc2)nc2cc(Br)cnc21 (centres undefined) | 6.2% | 0.34 µM | – | – | – | – | –
12 | – | Cn1c(COc2ccc(CC3SC(=O)NC3=O)cc2)nc2ccc(O)nc21 (centres undefined) | -3.2% | 1.98 µM | -30.6% | – | – | – | –
13 | – | Cn1c(COc2ccc(CC3SC(=O)NC3=O)cc2)nc2ccc(OCc3ccccc3)nc21 (centres undefined) | 18.8% | 0.067 µM | 20.3% | – | – | – | –
14 | – | Cn1c(CCCOc2ccc(CC3SC(=O)NC3=O)cc2)nc2cccnc21 (centres undefined) | -9.3% | 0.081 µM | -3% | – | – | – | –
15 | – | Cn1c(COc2ccc(CC3SC(=O)NC3=O)cc2)nc2ccc(-c3ccccc3)nc21 (centres undefined) | 38.1% | 0.36 µM | 15.5% | – | – | – | –
16 | 36400 ng·h/mL | COc1ccc2nc(COc3ccc(CC4SC(=O)NC4=O)cc3)n(C)c2n1.O=C(O)/C=C/C(=O)O (centres undefined) | – | – | – | – | – | – | –
17 | – | Cc1cc(C)c2nc(COc3ccc(CC4SC(=O)NC4=O)cc3)n(C)c2n1 (centres undefined) | 9.5% | 0.22 µM | 9.5% | – | – | – | –
18 | – | Cn1c(COc2ccc(CC3SC(=O)NC3=O)cc2)nc2ccc(Sc3ccccc3)nc21 (centres undefined) | 14.7% | 0.067 µM | -21.2% | – | – | – | –
19 | – | O=C1NC(=O)C(Cc2ccc(OCc3nc4ccc[nH]c-4n3)cc2)S1 (centres undefined) | 7.4% | 8.18 µM | 13.9% | – | – | – | –
20 | – | O=C1NC(=O)C(Cc2ccc(OCc3nc4cccnc4n3-c3ccccc3)cc2)S1 (centres undefined) | -3.4% | 2.56 µM | 3.9% | – | – | – | –
21 | – | Cn1c(COc2ccc(CC3SC(=O)NC3=O)cc2)nc2cccnc21 (centres undefined) | 27.6% | 0.13 µM | – | 116% | 0.36 g % | 128% | 0.78 g
22 | – | CCn1c(COc2ccc(CC3SC(=O)NC3=O)cc2)nc2cccnc21 (centres undefined) | 2.4% | 1.07 µM | -19.5% | – | – | – | –
23 | – | Cn1c(COc2ccc(CC3SC(=O)NC3=O)cc2)nc2cc(C(F)(F)F)cnc21 (centres undefined) | -26.4% | 0.073 µM | -0.7% | – | – | – | –
24 | – | Cn1c(COc2ccc(CC3SC(=O)NC3=O)cc2)nc2cc(Cl)cnc21 (centres undefined) | 49.7% | 0.16 µM | – | – | – | – | –
25 | 141000 ng·h/mL | COc1ccc2nc(COc3ccc(CC4SC(=O)NC4=O)cc3)n(C)c2n1.Cl (centres undefined) | 1% | 0.11 µM | 14.8% | 106% | 0.33 g % | 111% | 0.68 g
26 | – | CN(CCOc1ccc(CC2SC(=O)NC2=O)cc1)c1ccccn1 (centres undefined) [ROSIGLITAZONE] | 14.6% | 0.09 µM | 21.7% | 113% | 0.36 g % | 119% | 0.76 g
